Activity calls are given as the source filed them. No cut-off for these calls is given here.

For assay [1], the system named is KB. Nature of the assay: Cell cycle arrest in human KB cells assessed as accumulation at sub-G1 phase at 1 uM after 96 hrs by propidium iodide staining-based flow cytometry (reference value: 3.5%). Format: functional.
The nature of assay [2]: Cytotoxicity against chinese hamster RT16 cells expressing human FRalpha after 96 hrs by CellTitre-Blue fluorescence assay in presence of folic acid. The assay is classed as functional, cell-based. The settings on record: Cricetulus griseus, RT16, 96 h. The method, boiled down:
(§1)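 CHO sublines were grown in FF-RPMI/DFBS; transfectants were maintained with G418. Cells were exposed to antifolate (0–1 μM) for 96 h at 37 °C with 2 nM LCV (RT16) or 25 nM LCV (R2/PCFT4). PC43-10 cells were grown in standard RPMI1640/DFBS instead. FRα specificity was tested by adding 200 nM folic acid. Viable cells were read by CellTiter-Blue fluorescence (ex 560/em 590), and IC50 was taken from dose–response curves; means of 3–10 experiments.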

The subject of assay [3] is KB. The assay is described as follows: Cytotoxicity against human KB cells expressing human RFC/FRalpha/PCFT after 96 hrs by CellTitre-Blue fluorescence assay in presence of thymidine/adenosine. Format: functional, cell-based. The method in brief: (§2)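 KB cells were grown in FF-RPMI with DFBS and 2 nM LCV, exposed to antifolate (0–1 μM) for 96 h at 37 °C, and read by CellTiter-Blue fluorescence. IC50 was taken from dose–response curves relative to untreated cells. Protection arms added adenosine 60 μM, thymidine 10 μM, AICA 320 μM, or folic acid 200 nM. Means of 3–10 experiments.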

For assay [4], the system named is KB. Nature of the assay: Cell cycle arrest in human KB cells assessed as accumulation at G1/G0 phase at 1 uM after 48 hrs by propidium iodide staining-based flow cytometry relative to control. The assay is classed as functional. Background: Flow cytometry measures light scatter and fluorescence of single cells or particles in a stream.
The subject of assay [5] is KB. The assay is described as follows: Induction of apoptosis in human KB cells assessed as viable cells at 1 uM after 96 hrs by Annexin V-FITC/7-AAD staining-based flow cytometry (RVB = 89.6%). Format: functional. The note with it: read-out: Activity.
In assay [6] the test system is KB. Nature of the assay: Cytotoxicity against human KB cells expressing human RFC/FRalpha/PCFT after 96 hrs by CellTitre-Blue fluorescence assay. The assay is classed as functional, cell-based. The method, boiled down: as §2
Assay [7] relates to KB. Nature of the assay: Induction of apoptosis in human KB cells assessed as necrotic cells at 1 uM after 96 hrs by Annexin V-FITC/7-AAD staining-based flow cytometry (RVB = 7.80%). Format: functional.
The subject of assay [8] is KB. Nature of the assay: Cytotoxicity against human KB cells expressing human RFC/FRalpha/PCFT assessed as depletion of ATP pools at 1 uM after 24 hrs by ion-pair HPLC analysis. The assay is classed as functional. The method, boiled down: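 KB cells in FF-RPMI/10% DFBS with 2 mM glutamine and 2 nM LCV were exposed to 1 μM drug for 24 h. They were trypsinized and washed, and nucleotides were extracted. ATP was quantified by reversed-phase ion-pair HPLC on a C18 column. Results are means ± standard errors.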

Assay [9] can be described thus: (§3) Inhibition of GARFTase in human KB cells assessed as incorporation of [14C]-glycine into [14C]-formyl GAR incubated 30 mins prior to [14C]-glycine addition measured after 16 hrs by radiometric assay in presence of azaserin. Format: cell-based. The method in brief: (§4)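 KB cells were preincubated 1 h in folate- and glutamine-free medium with 2 nM LCV and a range of drug concentrations. Azaserine (4 μM final) was added for 30 min, then 2 mM glutamine and [14C(U)]glycine (0.1 mCi/L) for 16 h at 37 °C. TCA extracts were ether-washed and run on AG1×8 anion exchange. [14C]formyl GAR was measured per mg protein, and IC50 was set against DMSO controls; three experiments.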

Assay [10] deals with KB. The assay is described as §3. Format: cell-based. The method, boiled down:
as §4

The nature of assay [11]: Cytotoxicity against chinese hamster PC43-10 cells expressing human RFC after 96 hrs by CellTitre-Blue fluorescence assay. Format: functional, cell-based. The note with it: Cricetulus griseus, PC43-10, 96 h. The method in brief: as §1
Assay [12] has as its system KB. Nature of the assay: Cell cycle arrest in human KB cells assessed as accumulation at S phase at 1 uM after 96 hrs by propidium iodide staining-based flow cytometry (reference value: 15.9%). The assay is classed as functional.
In assay [13] the test system is KB. The assay is described as follows: Cell cycle arrest in human KB cells assessed as accumulation at G1/G0 phase at 1 uM after 96 hrs by propidium iodide staining-based flow cytometry (reference value: 67.4%). The assay is classed as functional.
Assay [14] relates to KB. The assay is described as follows: Cell cycle arrest in human KB cells assessed as accumulation at G2/M phase at 1 uM after 96 hrs by propidium iodide staining-based flow cytometry (reference value: 13.2%). The assay is classed as functional.
Assay [15] has as its system KB. Nature of the assay: Cytotoxicity against human KB cells expressing human RFC/FRalpha/PCFT after 96 hrs by CellTitre-Blue fluorescence assay in presence of folic acid. The assay is classed as functional, cell-based. The method in brief: as §2
The test system of assay [16] is KB. Nature of the assay: Induction of apoptosis in human KB cells assessed as late apoptotic cells at 1 uM after 96 hrs by Annexin V-FITC/7-AAD staining-based flow cytometry (reference value: 2.09%). Format: functional.
A short description of assay [17]: Cytotoxicity against chinese hamster R2(VC) cells after 96 hrs by CellTitre-Blue fluorescence assay. Format: functional, cell-based. The settings on record: Cricetulus griseus. The method, boiled down: as §1
Assay [18] deals with KB. Nature of the assay: Cytotoxicity against human KB cells expressing human RFC/FRalpha/PCFT after 96 hrs by CellTitre-Blue fluorescence assay in presence of adenosine/AICA/thymidine. The assay is classed as functional, cell-based. The method in brief: as §2
The subject of assay [19] is R2. The assay is described as follows: Cytotoxicity against chinese hamster R2 cells after 96 hrs by CellTitre-Blue fluorescence assay. The note with it: Cricetulus griseus, R2, 96 h.
In assay [20] the test system is KB. Nature of the assay: Induction of apoptosis in human KB cells assessed as early apoptotic cells at 1 uM after 96 hrs by Annexin V-FITC/7-AAD staining-based flow cytometry (reference value: 0.485%). The assay is classed as functional.
Assay [21] can be described thus: Cytotoxicity against chinese hamster RT16 cells expressing human FRalpha after 96 hrs by CellTitre-Blue fluorescence assay. Format: functional, cell-based. The note with it: Cricetulus griseus, RT16, 96 h. The method, boiled down:
as §1

The test system of assay [22] is R2. The assay is described as follows: Cytotoxicity against chinese hamster R2 cells expressing human PCFT4 after 96 hrs by CellTitre-Blue fluorescence assay. The assay is classed as functional, cell-based, Cricetulus griseus. The settings on record: R2, 96 h.
For assay [23], the target named is Bifunctional purine biosynthesis protein ATIC (Homo sapiens) (UniProt P31939). Nature of the assay: Inhibition of AICARFTase in human KB cells assessed as phosphorylated AMPK at 1 mM after 48 hrs by Western blot analysis. Format: cell-based. The method, boiled down: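 KB cells were treated for 48 h with 10 μM thymidine, or with AMPK activators (metformin 10 mM, AICA 1 mM, AICAR 1 mM) against a water/DMSO vehicle. Cells were sonicated in 10 mM Tris-HCl pH 7.0 with protease/phosphatase inhibitors. 90 μg protein was run on 4–20% SDS gels and blotted for phospho-AMPK, total AMPK and β-actin, with infrared detection.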
Chain of Bifunctional purine biosynthesis protein ATIC (Homo sapiens) (P31939 whole entry, looked up): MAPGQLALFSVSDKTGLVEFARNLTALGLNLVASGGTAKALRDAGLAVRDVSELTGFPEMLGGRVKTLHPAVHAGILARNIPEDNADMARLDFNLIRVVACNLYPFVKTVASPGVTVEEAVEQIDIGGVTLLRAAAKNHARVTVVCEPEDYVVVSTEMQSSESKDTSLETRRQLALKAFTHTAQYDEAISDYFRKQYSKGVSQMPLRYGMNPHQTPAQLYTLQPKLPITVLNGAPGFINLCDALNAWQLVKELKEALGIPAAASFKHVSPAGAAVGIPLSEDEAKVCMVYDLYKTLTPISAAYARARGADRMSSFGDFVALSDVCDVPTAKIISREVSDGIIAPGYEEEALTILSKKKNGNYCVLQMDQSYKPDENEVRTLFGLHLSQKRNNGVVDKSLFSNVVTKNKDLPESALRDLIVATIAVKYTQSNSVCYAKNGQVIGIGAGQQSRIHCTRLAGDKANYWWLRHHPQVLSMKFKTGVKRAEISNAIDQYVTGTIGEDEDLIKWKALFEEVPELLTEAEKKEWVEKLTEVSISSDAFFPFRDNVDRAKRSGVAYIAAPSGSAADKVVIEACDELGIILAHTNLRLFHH

Assay [24] has as its system KB. Nature of the assay: Cytotoxicity against human KB cells at 1 mM after 96 hrs by CellTitre-Blue fluorescence assay. The assay is classed as functional. The note with it: read-out: GI. The method, boiled down:
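KB cells were exposed for 96 h at 37 °C to metformin (0–10 mM) or AICA (0–2 mM) in FF-RPMI/DFBS with 2 nM LCV. Growth was read by CellTiter-Blue fluorescence relative to drug-free cells.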

Assay [25] addresses Folate receptor alpha (Homo sapiens) (UniProt P15328). Nature of the assay: Displacement of [3H]folic acid from human FRalpha expressed in chinese hamster RT16 cells after 15 mins by scintillation counting analysis. The assay is classed as cell-based. The method, boiled down:
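FRα-expressing RT16 CHO cells (~1.5 × 10^6) were grown as monolayers. Bound folates were stripped with ice-cold acetate buffer (pH 3.5), then neutralised with HEPES-buffered saline (pH 7.4). Cells were then competed with [3H]folic acid against graded unlabelled ligand. Bound label read by scintillation, normalised to Folin-phenol protein (pmol/mg). Relative affinity = inverse molar ratio for 50% displacement, folic acid set at 1. Three experiments.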
(In general: Loss of bound radioactivity is the signal in a displacement assay; it reports binding, not function.)

The test system of assay [26] is KB. The assay is described as follows: Cytotoxicity against human KB cells expressing human RFC/FRalpha/PCFT after 96 hrs by CellTitre-Blue fluorescence assay in presence of thymidine. Format: functional, cell-based. The method, boiled down: as §2
Assay [27] concerns KB. Nature of the assay: Cytotoxicity against human KB cells expressing human RFC/FRalpha/PCFT after 96 hrs by CellTitre-Blue fluorescence assay in presence of adenosine. The assay is classed as functional, cell-based. The method, boiled down: as §2
In assay [28] the test system is KB. The assay is described as follows: Cytotoxicity against human KB cells expressing human RFC/FRalpha/PCFT after 96 hrs by CellTitre-Blue fluorescence assay in presence of AICA. The assay is classed as functional, cell-based. The method in brief:
as §2

Chain of Folate receptor alpha (Homo sapiens) (P15328 25-234 limits assumed): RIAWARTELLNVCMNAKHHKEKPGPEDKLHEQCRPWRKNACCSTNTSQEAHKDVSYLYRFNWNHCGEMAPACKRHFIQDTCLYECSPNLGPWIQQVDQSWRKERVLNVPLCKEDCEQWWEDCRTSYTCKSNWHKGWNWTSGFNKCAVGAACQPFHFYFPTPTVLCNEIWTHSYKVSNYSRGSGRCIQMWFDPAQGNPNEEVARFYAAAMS

On to `Nc1nc2[nH]cc(CCc3ccc(C(=O)N[C@@H](CCC(=O)O)C(=O)O)cc3)c2c(=O)[nH]1` [PEMETREXED], for which the Activity in assay [1] is 17.3%; in assay [7], 0.271%; in [12], 27.5%; in [13], 47.8%; in assay [14], 7.5%; in [16], 4.56%. The Activity in assay [20] was found to be 30.6%. Further, the IC50 (usually the midpoint of a concentration-inhibition curve) in assay [2] was more than 1000 nM; in assay [6], 9.94 nM; in [9], 11.7 nM; in assay [11] it was 30.6 nM; in [15], 690 nM; in assay [17] it was more than 1000 nM. Further, the IC50 in assay [19] was more than 1000 nM; in [21], 18.2 nM. In addition, the result in assay [3] was inactive. Also, the result in [4] and in assay [18] was Active. The viability at 1 µM in [5] came to 64.6%. Besides, the inhibition (usually the change of the read-out against control, counted positive when it falls) at 1 µM in assay [8] amounted to 60%. In addition, the inhibition entry in [10] was “Dose-dependent effect”.

With `Nc1nc2[nH]cc(CCCCCCc3ccc(C(=O)N[C@@H](CCC(=O)O)C(=O)O)cc3)c2c(=O)[nH]1`, the IC50 in [2], in assay [22], in assay [17] and in [19] was more than 1000 nM each time.

Turning to `NC(=O)c1[nH]cnc1N`, the inhibition result in assay [23] was “inactive”. Further, in assay [24], the inhibition of growth at 1000 µM is 20%.

Take `Nc1nc2[nH]c(CCCCCc3ccc(C(=O)N[C@@H](CCC(=O)O)C(=O)O)cc3)cc2c(=O)[nH]1`: the IC50 in [22] and in assay [17] was more than 1000 nM each time.

As for `CN(Cc1cnc2nc(N)nc(N)c2n1)c1ccc(C(=O)N[C@@H](CCC(=O)O)C(=O)O)cc1` [METHOTREXATE], in [25], the inhibition result was “inactive”. In assay [17], this compound displayed an IC50 of more than 1000 nM.

`Nc1nc2[nH]c(CCCCCCc3ccc(C(=O)N[C@@H](CCC(=O)O)C(=O)O)cc3)cc2c(=O)[nH]1`: the IC50 in [22] and in [17] was more than 1000 nM in each case.

For the compound `Nc1nc2[nH]cc(CCCCCc3ccc(C(=O)N[C@@H](CCC(=O)O)C(=O)O)cc3)c2c(=O)[nH]1`, the IC50 in [2], in [22], in assay [17] and in [19] was more than 1000 nM in each case. In addition, the result in [26] was Active. Moreover, the result in assay [27] and in [28] was inactive.

The record behind these values is ChEMBL document CHEMBL3102834, “Discovery of 5-substituted pyrrolo[2,3-d]pyrimidine antifolates as dual-acting inhibitors of glycinamide ribonucleotide formyltransferase and 5-aminoimidazole-4-carboxamide ribonucleotide formyltransferase in de novo purine nucleotide biosynthesis: implications of inhibiting …” (J Med Chem, 2013).
